Results taken from ChEMBL document CHEMBL1126638, “Intracellular delivery of bioactive AZT nucleotides by aryl phosphate derivatives of AZT” (J Med Chem, 1993).

Columns and labels:
[1] = tested on: CCRF-CEM; experiment: Anti HIV-1 activity in human lymphocyte CEM/0 cell line; assay type: functional, cell-based
Procedure, shortened: (§1)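 Cells at 5 × 10^5/mL infected with HIV-1 (III_B, stocks from infected MT-4 supernatants) or HIV-2 (ROD) at 100 CCID50 per mL, then mixed with compound dilutions. Giant cell formation recorded microscopically at day 4 (CEM). Viable MT-4 cells counted by trypan blue at day 5. EC50 is the concentration giving 50% protection against viral cytopathicity. Mean of two to four independent experiments.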

[2] = tested on: CCRF-CEM; experiment: Anti HIV-2 activity in human lymphocyte CEM/0 cell line; assay type: functional, cell-based; procedure, shortened: as §1
[3] = Selective index is the ratio of cytotoxic concentration to effective concentration against MT-4 cell line; assay type: functional, MT4
Procedure, shortened: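 Selectivity index for HIV-2 in MT-4 cells is the CC50 (mock-infected cultures, trypan blue viable count at day 5) divided by the EC50 (protection of infected cultures from HIV-2 cytopathicity).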

[4] = tested on: MT4; experiment: Anti HIV-1 activity in human lymphocyte MT-4 cell line; assay type: functional, cell-based; procedure, shortened: as §1
[5] = tested on: MT4; experiment: Anti HIV-2 activity in human lymphocyte MT-4 cell line; assay type: functional, cell-based; procedure, shortened: as §1
[6] = tested on: MT4; experiment: cytotoxic activity in MT-4 cell line; assay type: functional; conditions: Homo sapiens
Procedure, shortened: (§2)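 Mock-infected MT-4 or CEM cell cultures incubated with compound dilutions in the same format as the antiviral assay. CC50 is the concentration reducing viable cell number (MT-4, trypan blue, day 5) […] by 50%. Mean of two to four independent experiments.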

[7] = tested on: CCRF-CEM; experiment: Antiviral activity in HIV-2 infected CEM cells which are deficient in Thymidine Kinase; assay type: functional, cell-based; conditions: Homo sapiens; procedure, shortened: as §1
[8] = tested on: CCRF-CEM; experiment: cytotoxic activity in CEM/0 cell line; assay type: functional; conditions: Homo sapiens; procedure, shortened: as §2
[9] = EC50 of HIV-2 in CEM/TK versus EC50 of HIV-2 in CEM/0; assay type: functional
Procedure, shortened: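 Ratio of the HIV-2 EC50 in thymidine kinase-deficient CEM/TK⁻ cells to the HIV-2 EC50 in CEM/O cells. Both values come from the cytopathicity-protection assay.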

Compound	EC50 [1] [µM]	EC50 [2] [µM]	Selectivity index [3]	EC50 [4] [µM]	EC50 [5] [µM]	CC50 [6] [µM]	EC50 [7] [µM]	CC50 [8] [µM]	Ratio [9]
COC(=O)C(C)NP(=O)(OCC1OC(n2cc(C)c(=O)[nH]c2=O)CC1N=[N+]=[N-])Oc1ccc(F)cc1 (stereo not drawn)	0.048	0.065	3815	0.041	0.054	206	3	128	46
CCc1ccc(OP(=O)(NC(C)C(=O)OC)OCC2OC(n3cc(C)c(=O)[nH]c3=O)CC2N=[N+]=[N-])cc1 (stereo not drawn)	0.048	0.06	153	0.068	0.07	11	8.7	31.7	145
CCCCCc1ccc(OP(=O)(NC(C)C(=O)OC)OCC2OC(n3cc(C)c(=O)[nH]c3=O)CC2N=[N+]=[N-])cc1 (stereo not drawn)	0.051	0.06	99	0.103	0.074	7	8	9	133
Cc1cn([C@H]2C[C@H](N=[N+]=[N-])[C@@H](CO)O2)c(=O)[nH]c1=O [ZIDOVUDINE]	0.003	0.004	2000	0.002		6	> 100	> 500	> 28600
COC(=O)C(NP(=O)(OCC1OC(n2cc(C)c(=O)[nH]c2=O)CC1N=[N+]=[N-])Oc1ccccc1)C(C)C (stereo not drawn)	0.14	0.21	1891	0.099	0.087	205	13	123	62
COC(=O)[C@H](C)NP(=O)(OC[C@H]1O[C@@H](n2cc(C)c(=O)[nH]c2=O)C[C@@H]1N=[N+]=[N-])Oc1ccccc1 (stereo partly drawn)	0.055	0.07	>5555	0.006	0.007	> 50	12	172	171
COC(=O)CNP(=O)(OCC1OC(n2cc(C)c(=O)[nH]c2=O)CC1N=[N+]=[N-])Oc1ccccc1 (stereo not drawn)	0.097	0.23	>2500	0.16	0.2	> 500	> 100	> 500	> 435
COC(=O)C(Cc1ccccc1)NP(=O)(OCC1OC(n2cc(C)c(=O)[nH]c2=O)CC1N=[N+]=[N-])Oc1ccccc1 (stereo not drawn)	0.097	0.16	2356	0.08	0.11	208	10	161	62
COC(=O)C(C)NP(=O)(OCC1OC(n2cc(C)c(=O)[nH]c2=O)CC1N=[N+]=[N-])Oc1ccc(C)cc1 (stereo not drawn)	0.065	0.056	509	0.051	0.053	27	7	43	125
COC(=O)C(C)NP(=O)(OCC1OC(n2cc(C)c(=O)[nH]c2=O)CC1N=[N+]=[N-])Oc1ccc(OC)cc1 (stereo not drawn)	0.057	0.065	2638	0.071	0.069	182	9	42.6	138
CCCc1ccc(OP(=O)(NC(C)C(=O)OC)OCC2OC(n3cc(C)c(=O)[nH]c3=O)CC2N=[N+]=[N-])cc1 (stereo not drawn)	0.041	0.051	631	0.043	0.045	28	3	32.7	59
